The values that follow come from the array DNA melting data of Ke et al. (doi:10.1101/2024.01.08.574731).

Data set [1] in a line: melting temperature; fluorescence melt of hairpins on a sequencing array, two-state fit, raised by 9.35 °C to match UV melts. Particulars: sodium 0.088 M. In outline:
(§1)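 Cy3 fluorescence of library hairpins on a sequenced MiSeq flow cell, with annealed Cy3 and quencher oligos, was imaged in 50 mM Na-HEPES pH 8.0, 25 mM NaCl in 2.5 °C steps up to 60 °C. Signals were normalised to pre-quench Cy3 and to control variants. Melting temperature and folding enthalpy came from bootstrapped two-state fits, inverse-variance combined over four replicates. Fitted temperatures were raised by 9.35 °C to match UV melts.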

The nature of data set [2]: folding enthalpy; higher = less favourable; fluorescence melt of hairpins on a sequencing array, two-state fit. Particulars: sodium 0.088 M. In outline:
as §1

In the case of GACTTGGGAAACCAAGCC (.(((((....))))).), in data set [1], the Tm amounted to 41.8 °C. Besides, the folding enthalpy in data set [2] was -19.1 kcal/mol.
With GACTTGGGAAACTAGGTC (((.(.(....).).))), the Tm in data set [1] was found to be 25.4 °C. In addition, in data set [2], the folding enthalpy is -9.69 kcal/mol.
Regarding GACTTTGGAAACAGAGTC ((((.((....)).)))), in data set [1], the Tm was 38.1 °C. The folding enthalpy in data set [2] is -31.1 kcal/mol.
The like results for GAGAAACGAAAGTTCTC (((.(((....)))))) were, in that order, 40.9 °C and -24.4 kcal/mol.
GAGAAAGCGAAAGCTCTC (((..(((....)))))): the Tm in data set [1] turned out to be 40.2 °C. In data set [2], the folding enthalpy is -14.6 kcal/mol.
GAGAAAGGAAACTTTCCC (.(((((....))))).): the Tm in data set [1] was 25.1 °C. For the same sequence, the folding enthalpy in data set [2] is -12.3 kcal/mol.
Turning to GAGAACCGAAAGGTCCTC (((.(((....))).))), in data set [1], the Tm was 46.6 °C. Further, in data set [2], the folding enthalpy is -24.6 kcal/mol.
Turning to GAGAACGAAAGTTGCTC ((((((....))).))), the Tm in data set [1] turned out to be 33.6 °C. The folding enthalpy in data set [2] was -15.7 kcal/mol.
Take GAGAACGGAAACATTCTC (((((.(....).))))): the Tm in data set [1] came out at 30.1 °C. The folding enthalpy in data set [2] was -23.5 kcal/mol.
Consider GAGAAGCCGAAAGGCCTC (((..(((....)))))), for which the Tm in data set [1] came to 37.4 °C. Also, the folding enthalpy in data set [2] was -12.7 kcal/mol.
In the case of GAGAAGGCGAAAGCCCTC (((..(((....)))))), the Tm in data set [1] is 37.2 °C. Also, in data set [2], the folding enthalpy was -10.5 kcal/mol.
The like results for GAGAATGGAAACATTCTC (((((((....))))))) were, in that order, 54.7 °C and -40.6 kcal/mol.
Take GAGAATGGAAACGTTCTC (((((.(....).))))): in data set [1], the Tm stood at 42.9 °C. In addition, in data set [2], the folding enthalpy was -33.9 kcal/mol.
The matching figures for GAGACACCGAAAGGTCTC (((..(((....)))))): 42.2 °C and -20.4 kcal/mol.
On to GAGACACGAAAGTGCTC (((.(((....)))))), for which, in data set [1], the Tm was determined as 44.6 °C. Also, in data set [2], the folding enthalpy was -16.6 kcal/mol.
Regarding GAGACCGAAAGGTCACTC ((((((....)))..))), the Tm in data set [1] worked out at 55.1 °C. In addition, in data set [2], the folding enthalpy was -13.8 kcal/mol.
The like results for GAGACCGAAAGGTGTCTC ((((((....)))..))) were, in that order, 51.9 °C and -24 kcal/mol.
The matching figures for GAGACCGAAAGGTTCTC ((((((....))).))): 54.2 °C and -22.3 kcal/mol.
In the case of GAGACGAAAGTCTC (((((....))))), the Tm in data set [1] worked out at 67.1 °C. Also, the folding enthalpy in data set [2] was -23.1 kcal/mol.
Regarding GAGACGGGAAACCGTCCC (.(((((....))))).), the Tm in data set [1] is 43.8 °C. Moreover, the folding enthalpy in data set [2] is -11.5 kcal/mol.
With GAGACGGGAAACTGTCTC (((((.(....).))))), the Tm in data set [1] came out at 51.5 °C. In data set [2], the folding enthalpy is -41.1 kcal/mol.
GAGACTGAAAAGTCTC ((((((....)))))): in data set [1], the Tm worked out at 57.5 °C. For the same sequence, the folding enthalpy in data set [2] was -35.9 kcal/mol.
For GAGACTGGAAACAGTTTC ((.((((....)))).)), the Tm in data set [1] worked out at 38.8 °C. Besides, the folding enthalpy in data set [2] is -29.6 kcal/mol.
On to GAGAGACCGAAAGGTCTC (((..(((....)))))), for which the Tm in data set [1] is 62.5 °C. In data set [2], the folding enthalpy was -9.65 kcal/mol.
Regarding GAGAGACGAAAGTCACTC (((.(((....))).))), in data set [1], the Tm came out at 51.3 °C. Moreover, the folding enthalpy in data set [2] was -35.1 kcal/mol.
The like results for GAGAGCCGAAAGGCACTC (((.(((....))).))) were, in that order, 61.1 °C and -20.2 kcal/mol.
The matching figures for GAGAGCGGAAACGCTCCC (.(((((....))))).): 46.1 °C and -9.72 kcal/mol.
Turning to GAGAGGCGAAAGCCCTC (((.(((....)))))), the Tm in data set [1] was 55.7 °C. In data set [2], the folding enthalpy was -14.2 kcal/mol.
On to GAGAGTGGAAACACTCTC (((((((....))))))), for which the Tm in data set [1] worked out at 61.5 °C. Further, in data set [2], the folding enthalpy was -41.2 kcal/mol.
The matching figures for GAGATACGAAAGTACCTC (((.(((....))).))): 41.5 °C and -31.3 kcal/mol.
The matching figures for GAGATGAAAATCTC (((((....))))): 44 °C and -22.2 kcal/mol.
GAGATGACGAAAGTCCTC (((..(((....)))))): in data set [1], the Tm was determined as 30 °C. Also, the folding enthalpy in data set [2] is -11.7 kcal/mol.
The like results for GAGATGCGAAAGCAACTC (((.(((....))).))) were, in that order, 53.9 °C and -23 kcal/mol.
Consider GAGATGGAAACATCTC ((((((....)))))), for which the Tm in data set [1] is 53.5 °C. In data set [2], the folding enthalpy was -37 kcal/mol.
For the sequence GAGATGGGAAACTGTCTC ((((..(....)..)))), in data set [1], the Tm worked out at 33.2 °C. In addition, in data set [2], the folding enthalpy is -21.5 kcal/mol.
The matching figures for GAGATTGAAAAATCTC ((((((....)))))): 47.9 °C and -33.8 kcal/mol.
On to GAGATTGCGAAAGCACTC (((..(((....)))))), for which the Tm in data set [1] came out at 29.5 °C. For the same sequence, the folding enthalpy in data set [2] was -11.3 kcal/mol.
The like results for GAGATTGGAAACAATTTC ((.((((....)))).)) were, in that order, 32.4 °C and -17.9 kcal/mol.
Turning to GAGCAAGGAAACTCGCTC ((((.((....)).)))), the Tm in data set [1] came to 40.6 °C. The folding enthalpy in data set [2] was -30.8 kcal/mol.
The like results for GAGCACCCGAAAGGGCTC (((..(((....)))))) were, in that order, 48.6 °C and -26.7 kcal/mol.
Regarding GAGCACCGAAAGGTTCTC (((.(((....))).))), the Tm in data set [1] was determined as 45.8 °C. Besides, the folding enthalpy in data set [2] was -27.6 kcal/mol.
The matching figures for GAGCACGAAAGTGCACTC ((((((....)))..))): 58 °C and -11.9 kcal/mol.
The matching figures for GAGCACGAAAGTGCCTC ((((((....))).))): 51.2 °C and -10.4 kcal/mol.
The like results for GAGCACGAAAGTGCGCTC ((((((....)))..))) were, in that order, 67.2 °C and -12.5 kcal/mol.
For the sequence GAGCACGAAAGTGGCCTC ((((((....)))..))), in data set [1], the Tm was 42 °C. Besides, in data set [2], the folding enthalpy was -14 kcal/mol.
For the sequence GAGCACGAAAGTGGGCTC ((((((....)))..))), in data set [1], the Tm is 54.7 °C. The folding enthalpy in data set [2] was -23.5 kcal/mol.
In the case of GAGCACGAAAGTGTCTC ((((((....))).))), the Tm in data set [1] is 53.2 °C. For the same sequence, in data set [2], the folding enthalpy was -23.3 kcal/mol.
The matching figures for GAGCACGAAAGTGTTCTC ((((((....)))..))): 52.1 °C and -25.5 kcal/mol.
The like results for GAGCACGCGAAAGCGCTC (((..(((....)))))) were, in that order, 47.6 °C and -12.8 kcal/mol.
With GAGCACGGAAACGTGTTC ((.((((....)))).)), in data set [1], the Tm is 51.6 °C. Besides, in data set [2], the folding enthalpy is -26.2 kcal/mol.
As to GAGCAGCGAAAGCTACTC (((.(((....))).))), the Tm in data set [1] was determined as 49.6 °C. Also, in data set [2], the folding enthalpy is -22.3 kcal/mol.
The like results for GAGCAGCGAAAGCTTCTC (((.(((....))).))) were, in that order, 43.2 °C and -24.7 kcal/mol.
For the sequence GAGCAGGAAACTGCTC ((((((....)))))), the Tm in data set [1] stood at 62.3 °C. Also, the folding enthalpy in data set [2] was -37.8 kcal/mol.
The like results for GAGCAGGGAAACCTGTTC ((.((((....)))).)) were, in that order, 46 °C and -24.1 kcal/mol.
The matching figures for GAGCATCCGAAAGGACTC (((..(((....)))))): 27.5 °C and -10.8 kcal/mol.
The matching figures for GAGCATGGAAACATGTTC ((.((((....)))).)): 42.8 °C and -25.6 kcal/mol.
As to GAGCCAGGAAACCAGCTC ((((..(....)..)))), the Tm in data set [1] came to 34.9 °C. Besides, the folding enthalpy in data set [2] is -24.6 kcal/mol.
The like results for GAGCCAGGAAACCGGCTC (((((.(....).))))) were, in that order, 56.6 °C and -37.5 kcal/mol.
The matching figures for GAGCCCGAAAGGGACCTC ((((((....)))..))): 45 °C and -15.6 kcal/mol.
Regarding GAGCCCGAAAGGGAGCTC ((((((....)))..))), the Tm in data set [1] is 55.6 °C. Further, the folding enthalpy in data set [2] is -20 kcal/mol.
With GAGCCCGGAAACGGACCC (.(.(((....))).).), the Tm in data set [1] worked out at 25.7 °C. Further, the folding enthalpy in data set [2] was -11.2 kcal/mol.
The like results for GAGCCCGGAAACGGGCCC (.(((((....))))).) were, in that order, 49.7 °C and -7.26 kcal/mol.
The matching figures for GAGCCGGGAAACCGACCC (.(.(((....))).).): 30.1 °C and -13.9 kcal/mol.
On to GAGCCGGGAAACCGGTTC ((.((((....)))).)), for which the Tm in data set [1] was determined as 55 °C. In data set [2], the folding enthalpy is -34.5 kcal/mol.
With GAGCCTGGAAACAGGTTC ((.((((....)))).)), the Tm in data set [1] came to 49.5 °C. Further, the folding enthalpy in data set [2] was -27.2 kcal/mol.
In the case of GAGCGAACGAAAGTTCTC (((..(((....)))))), in data set [1], the Tm came out at 27.4 °C. Moreover, in data set [2], the folding enthalpy was -9.38 kcal/mol.
As to GAGCGAGAAATCGCTC ((((((....)))))), in data set [1], the Tm stood at 67.4 °C. Also, the folding enthalpy in data set [2] was -30.4 kcal/mol.
With GAGCGAGCGAAAGCTCTC (((..(((....)))))), in data set [1], the Tm was determined as 35.5 °C. For the same sequence, in data set [2], the folding enthalpy was -8.27 kcal/mol.
The matching figures for GAGCGCGAAAGCGAACTC ((((((....)))..))): 49 °C and -15.2 kcal/mol.
Regarding GAGCGCGAAAGCGCACTC ((((((....)))..))), the Tm in data set [1] came to 60.4 °C. For the same sequence, in data set [2], the folding enthalpy is -10 kcal/mol.
On to GAGCGCGAAAGCGCCTC ((((((....))).))), for which, in data set [1], the Tm turned out to be 58.1 °C. For the same sequence, the folding enthalpy in data set [2] was -7.59 kcal/mol.
The matching figures for GAGCGCGGAAACGCGTTC ((.((((....)))).)): 57.4 °C and -16.9 kcal/mol.
The matching figures for GAGCGGCGAAAGCCCCTC (((.(((....))).))): 46.7 °C and -14.1 kcal/mol.
